ABCB1 inh = ABCB1 efflux pump inhibitors, primary screen, cell-based, multiplex, flow cytometry, ABCG2 counter-screen. 0.067% of 190,000 active. inhibition, % at 6.6 µM. ATP-dependent translocase ABCB1 (Homo sapiens), P08183. CCRF-Adr cells, JC-1 efflux; in the data active = inhibition above about 40%;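 note: higher value means more JC-1 retained so stronger ABCB1 efflux block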
zfTRPN1 agonist = zebrafish TRPN1 channel agonists, primary screen, cell-based, HEK293, calcium fluorescence | transient receptor potential cation channel N1 (TRPN1/NompC), Danio rerio | HEK293 zebrafish TRPN1-YFP, Fluo-8 calcium fluorescence; 100% = response to 87 µM carbachol | activation, % at 3 µM | 0.18% of 220,000 active;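 active = activation above its plate's cutoff, the mean activation of test wells on that plate plus 3 SD, cut at about 19% in these data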
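System: zebrafish TRPN1-YFP in HEK293 cells / Dosing: 3 µM single point / Timing: dye loading 1 h at 37 °C, then 30 min room temperature / Signal: Fluo-8 calcium fluorescence, excitation 470-495 nm, emission 515-575 nm / Read-out basis: percent activation from peak over basal fluorescence ratio, control-normalized / Control set: high carbachol 87 µM, low DMSO alone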
TRPML3 agonist = human TRPML3 channel agonists, primary screen, cell-based, HEK293 TRPML3-YFP, Fluo-8 calcium fluorescence, 3 µM; 100% = the carbachol control signal; 0.29% of 220,000 active; activation, % at 3 µM; Mucolipin-3 (Homo sapiens), Q8TDD5;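 active = activation above its plate's cutoff, the mean activation of the plate's test wells plus 3 SD, cut at about 12% in these data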
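system = HEK293 cells stably carrying human TRPML3-YFP | doses = one concentration, 3 µM nominal, 0.3% DMSO | timing = dye loading 1 h 37 °C then 30 min ambient, 125 s read | detection = Fluo-8 calcium dye fluorescence, ex 470-495, em 515-575 nm | benchmarks = high control carbachol 87 µM, low control DMSO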
ROMK mod = ROMK potassium channel modulators, primary screen, cell-based, thallium flux, MLSMR library | AID 1918, 2009 | Tet-inducible ROMK, thallium flux fluorescence; actives lie on both sides | 2% of 130,000 active | ATP-sensitive inward rectifier potassium channel 1 (Homo sapiens), P48048 | B-score at 10 µM;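 active = signal ratio slope over the read window, or its plate-corrected B-score, at least 3 SD from the plate mean, either direction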;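 note: B-score of the F/F0 ratio slope over 7 to 12 s after thallium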
Target sequence (P48048 whole entry, looked up): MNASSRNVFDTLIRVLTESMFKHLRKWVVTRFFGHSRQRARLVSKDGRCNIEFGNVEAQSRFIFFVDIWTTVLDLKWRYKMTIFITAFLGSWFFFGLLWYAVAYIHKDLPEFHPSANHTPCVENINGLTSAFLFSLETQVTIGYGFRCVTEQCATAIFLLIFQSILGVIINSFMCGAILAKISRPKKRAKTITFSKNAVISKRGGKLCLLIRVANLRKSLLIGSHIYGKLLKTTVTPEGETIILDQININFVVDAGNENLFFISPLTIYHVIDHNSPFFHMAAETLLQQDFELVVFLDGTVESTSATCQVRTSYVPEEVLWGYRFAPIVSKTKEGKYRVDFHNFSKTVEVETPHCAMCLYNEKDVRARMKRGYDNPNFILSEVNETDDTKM
Calb biofilm kill = clotrimazole potentiators killing C. albicans biofilm, primary screen, 4-compound mixtures | C. albicans biofilm persisters + clotrimazole, fluorescence viability; primary screen in compound mixtures of four per well | inhibition, % at 7.6 µM | 0.02% of 120,000 active | AID 1242, 2008;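 active = inhibition above 30.3% in the primary screen of four-compound pools, then above 30% when the compound was retested; inconclusive = passed the primary limit but could not be retested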;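 note: compounds exposed to preformed 24 h biofilms for 48 h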
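Test system: C. albicans CAF4-2 wild-type biofilms; buffer or medium: RPMI/MOPS medium, pH 7.0; schedule: 24 h biofilm formation, then 48 h compound exposure, 37 °C; detection: Alamar Blue fluorescence; measure: percent inhibition of biofilm viability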
ABCG2 block = ABCG2 efflux pump inhibitors, primary screen, multiplex with ABCB1, IgMXP3 cells, flow cytometry; AID 1325, 2008; JC-1 efflux; inhibition, % at 6.6 µM; 0.1% of 190,000 active; Broad substrate specificity ATP-binding cassette transporter ABCG2 (Homo sapiens), Q9UNQ0;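 active = inhibition above 80%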
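Assay system – ABCG2 IgMXP3 and barcoded ABCB1 CCRF-Adr cell mix · Input – 3 million cells/mL in well · Reagent – JC-1 fluorescent substrate · Compound – single test compound dose, 6.6 µM final · Timing – 10 min exposure at 25 °C with rotation, no wash · Detection – flow cytometry of retained JC-1 fluorescence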
ROMK hit retest = ROMK channel modulator hit retest, confirmation, cell-based, thallium flux, duplicate, resupplied hits | normalized thallium flux (F/F0 slope) at 10 µM | AID 1917, 2009 | 54% of 3,000 active | fluorescence ratio; hits give low values | shares compounds with ROMK mod;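 active = Flux at 10 µM at least 3 SD below or above vehicle control mean in one or both replicates; inconclusive = no clear call, values can overlap the other calls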
Hits are given with their value; n = inactive; u = inconclusive; x = not tested or not shown. This excerpt belongs to a sample that is enriched for hits.

SMILES	ABCB1 inh	zfTRPN1 agonist	TRPML3 agonist	ROMK mod	Calb biofilm kill	ABCG2 block	ROMK hit retest
O=C(Nc1cccc([N+](=O)[O-])c1)Nc1ccc2c(c1)OCCO2	n	n	n	n	n	n	x
c1ccc(CSc2n[nH]c(-c3ccco3)n2)cc1	n	n	n	1.99	x	n	n
CC(=O)Nc1nc(-c2ccc3c(c2)CCN3S(C)(=O)=O)cs1	n	n	n	n	n	n	x
COc1ccc(S(=O)(=O)N2CCOCC2)cc1C(C)C	n	n	n	x	x	n	x
O=C(N/N=C/c1cccs1)c1cc(-c2ccncc2)nc2ccccc12	n	n	n	4.19	n	n	n
COCCNC(=S)Nc1ccc2[nH]c(=O)[nH]c2c1	n	n	n	1.81	n	n	n
O=C(NC(=S)N1CCN(c2c(Cl)cccc2[N+](=O)[O-])CC1)c1cccs1	n	n	n	x	x	n	x
COc1cccc(/C=C(/C#N)c2ccc(Cl)cc2)c1OCc1cccc(C(=O)O)c1	n	n	n	2.38	n	n	n
Cc1ccc(C(=O)N/C(=C\c2ccc(-c3ccc([N+](=O)[O-])cc3)o2)C(=O)NC2CCS(=O)(=O)C2)cc1 (centres undefined)	n	n	n	x	n	n	0.0474
CC(=O)Nc1sc(N/N=C/c2ccccc2)nc1-c1ccc(C)cc1	x	n	n	x	n	x	n
Cc1oc2cc(O)ccc2c(=O)c1-c1nncn1-c1ccccc1	n	n	n	-4.6	n	n	0.049
CCOC(=O)C1CCN(c2ccc([N+](=O)[O-])c(C(C)=O)c2)CC1	n	n	n	-2.99	n	n	n
COC(=O)NNC(=O)C12CC3CC(CC(C3)C1)C2	n	n	n	x	n	n	x
COc1cccc(C(=O)Nc2cccc3c2ccc2cccn23)c1	n	n	n	n	n	n	x
Cc1cccc(-n2c(Cc3ccccc3)nnc2SCc2ccc([N+](=O)[O-])cc2)c1	n	n	n	-7.4	n	n	0.044
OCCC1CN(Cc2ccccc2-c2ccco2)CCN1C1CCCC1 (centres undefined)	n	n	n	-4	n	n	0.051
O=C(CN1CCN(Cc2ccccc2Cl)C1=O)NC1CCCCCCC1	n	n	n	-2.64	x	n	0.0573
CCC(C)c1cc(S(=O)(=O)N2CCOCC2)ccc1OC (centres undefined)	n	n	n	-3.7	x	n	u
Cc1ccc(OCC(O)Cn2c3ccccc3c3ccccc32)cc1 (centres undefined)	n	n	n	x	x	n	x
CCOC(=O)C1(CCOc2ccccc2)CCN(Cc2cccn2-c2ncccn2)CC1	n	n	n	-3.66	n	n	u
C1=C(c2ccc(-c3ccccc3)cc2)Nc2ncnn2C1c1ccco1 (centres undefined)	n	n	n	x	x	n	x
COc1ccccc1NC(=O)Cn1nc(Cc2cccnc2)c2ccccc2c1=O	x	n	n	n	n	x	x
C=CCn1c(COc2ccc(Cl)cc2)nnc1SCc1ccc(C#N)cc1	n	n	n	x	x	n	u
CCc1ccc(S(=O)(=O)NCc2csc(C)n2)s1	n	n	n	n	n	n	x
Cc1ccc(-c2nc(CN(C)C3CCOC3)c(C)o2)s1 (centres undefined)	n	n	n	n	n	n	x
SMILES	ABCB1 inh	zfTRPN1 agonist	TRPML3 agonist	ROMK mod	Calb biofilm kill	ABCG2 block	ROMK hit retest
COC(=O)c1[nH]c2c(c1C)C(=O)CC(c1cc(OC)ccc1OC)C2 (centres undefined)	n	n	n	x	x	n	x
OCC(O)C(O)C(O)C(O)c1nc2ccccc2[nH]1 (centres undefined)	n	n	n	n	n	n	x
CC1(C)CC(=O)C(C2C3=C(CC(C)(C)CC3=O)Oc3ccccc32)C(=O)C1 (centres undefined)	x	n	n	n	n	x	x
CCCCn1c(=N)n(CC(O)COc2ccccc2)c2ccccc21 (centres undefined)	n	n	n	-3.7	x	n	u
COc1cc(C2C(C#N)=C(N)OC3=C2C(=O)CC(C)(C)C3)cc([N+](=O)[O-])c1O (centres undefined)	x	n	n	x	n	x	x
Cc1oc2cc(O)ccc2c(=O)c1-c1ccccc1	n	n	n	n	n	n	x
O=C(CC1C(=O)NCCN1Cc1ccccc1C(F)(F)F)NCCn1cccn1 (centres undefined)	n	n	n	n	n	n	x
CCOc1ccc(C(=O)Nc2cccc3ncccc23)cc1Br	n	n	n	n	n	n	x
CC1=CC2=NC(=O)/C(=C\c3cccn3CCOc3cccc(C)c3)C(=N)N2O1	n	n	n	n	n	n	x
CN(C)CCNC(=O)CNC(=S)N(CCCN1CCOCC1)Cc1cccs1	n	n	n	-8.5	n	n	n
O=C(NC1CCCCC1)[C@H](CSCc1ccccc1)N1Cc2ccccc2C1=O	n	n	n	-3.42	n	n	u
COc1ccc(C2C(C#N)=C(N)Oc3cc4c(cc32)OCO4)cc1 (centres undefined)	n	n	n	x	x	n	x
O=C(Nc1cccc(-c2cn3cccnc3n2)c1)c1ccc2c(c1)OCO2	n	n	n	x	x	n	n
CCOC(=O)c1c(C)n(C)c2ccc(OC)c(NC(=O)CN3CCCCC3)c12	n	n	n	-4.1	x	n	0.056
N#C/C(=C\c1ccc(-c2ccc(F)cc2)o1)C(=O)Nc1nc(-c2cccs2)cs1	n	n	n	x	n	n	x
CC(C)NC(=O)COc1ccc2c(c1)C(=O)CC(C)(C)O2	n	n	n	n	n	n	x
CCN1CCN(C(=O)c2ccc(Cn3c(=O)[nH]c4cc(OC)c(OC)cc4c3=O)cc2)CC1	n	n	n	n	x	n	x
O=C(CCc1ccccc1)Nc1ccncc1	n	n	n	x	x	n	x
CN(C)/C=C(/C(=O)c1ccc(Cl)cc1)S(=O)(=O)c1ccc(Cl)cc1	n	n	n	x	x	n	n
O=C(Nc1cnc2ccccc2c1)c1cccc(-n2cnnn2)c1	n	n	n	x	x	n	0.0599
Cc1cc(C(=O)CSc2nnnn2-c2ccccc2)c(C)n1-c1ccc2c(c1)OCO2	n	n	n	n	n	n	x
O=C1/C(=C/c2ccncc2)CCc2ccccc21	x	n	n	n	n	x	x
CCN(C#N)c1nc(NC(C)C)nc(NC(C)(C)C)n1	n	n	n	-7.8	n	n	n

Source: PubChem BioAssay
